Test results reported in ChEMBL document CHEMBL4229355, “Synthesis of 3'-halo-5'-norcarbocyclic nucleoside phosphonates as potent anti-HIV agents” (Eur J Med Chem, 2018).
Active and inactive are the calls of the source. No cut-off for these calls is given here.

What was measured:
Human alphaherpesvirus 2 = experiment: Antiviral activity against HSV-2; assay type: functional, organism-based
Human alphaherpesvirus 1 = experiment: Antiviral activity against HSV-1; assay type: functional, organism-based
[1] = Cytotoxicity against human PBMC assessed as reduction in cell growth after 7 days by MTT assay; assay type: cell-based
How it was run: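 Percent cell viability plotted against compound concentration and fitted to quadratic curves; CC₅₀ is the concentration reducing cell growth by 50%.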

Chikungunya virus = experiment: Antiviral activity against Chikungunya virus; assay type: functional, organism-based
dengue virus type 2 = experiment: Antiviral activity against Dengue virus 2; assay type: functional, organism-based
Zika virus = experiment: Antiviral activity against Zika virus; assay type: functional, organism-based
[2] = system: Human immunodeficiency virus 1; experiment: Antiviral activity against HIV1 LAI infected in PHA-P activated human PBMC assessed as reduction in viral replication preincubated with cells for 30 mins followed by viral infection and measured at day 7 post infection by reverse transcriptase activity-based assay; assay type: functional, organism-based; settings: Human immunodeficiency virus 1, LAI
How it was run: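 PHA-P-activated PBMCs (1.5 × 10⁵ cells) pre-treated 30 min with increasing compound concentrations, then infected with HIV-1 LAI at 100 TCID₅₀; supernatants harvested day 7 post-infection and stored at −20 °C. Percent inhibition of RT activity plotted against concentration and fitted to quadratic curves to give EC₅₀. Mean from 3 blood donors.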

| SMILES | Activity (Human alphaherpesvirus 2) | Activity (Human alphaherpesvirus 1) | CC50 at 168 h [1] [µM] | Activity (Chikungunya virus) | Activity (dengue virus type 2) | Activity (Zika virus) | EC50 [2] [µM] |
| --- | --- | --- | --- | --- | --- | --- | --- |
| Nc1ncnc2c1ncn2[C@H]1C=C(I)[C@@H](OCP(=O)(O)O)C1 (racemic) | inactive | inactive | ≥ 10 | inactive | inactive | inactive | 5.9 |
| Nc1nc(O)c2ncn([C@H]3C=C(I)[C@@H](OCP(=O)(O)O)C3)c2n1 (racemic) | inactive | inactive | ≥ 10 | inactive | inactive | inactive | ≥ 10 |
| C[C@H](Cn1cnc2c(N)ncnc21)OCP(=O)(O)O [TENOFOVIR ANHYDROUS] | – | – | ≥ 10 | – | – | – | 1.1 |
| Nc1nc2c(ncn2[C@H]2C=C(F)[C@@H](OCP(=O)(O)O)C2)c(=O)[nH]1 (racemic) | inactive | inactive | ≥ 10 | inactive | inactive | inactive | ≥ 10 |
| O=P(O)(O)CO[C@H]1C[C@@H](n2cnc3c(O)ncnc32)C=C1I (racemic) | inactive | inactive | ≥ 10 | inactive | inactive | inactive | ≥ 10 |
| Nc1ncnc2c1ncn2[C@H]1C=C(F)[C@@H](OCP(=O)(O)O)C1 (racemic) | inactive | inactive | ≥ 10 | inactive | inactive | inactive | 0.88 |
| O=P(O)(O)CO[C@H]1C[C@@H](n2cnc3c(NC4CC4)ncnc32)C=C1I (racemic) | inactive | inactive | ≥ 10 | inactive | inactive | inactive | ≥ 10 |
